Results: ChEMBL document CHEMBL4680371, “Design and Structure-Activity Relationship of a Potent Furin Inhibitor Derived from Influenza Hemagglutinin” (ACS Med Chem Lett, 2021)
Where a SMILES comes first, the peptide text is derived from it. Bridges are numbered along the chain shown (N, C = ends). [ ]: non-standard residue; d: D form. Abu = CC[C@H](N)C(=O)O

Target: Furin (Homo sapiens, UniProt P09958)
Assay: Inhibition of recombinant soluble human furin using pyroGlu-Arg-Thr-Lys-Arg-methyl-coumaryl-7-amide as substrate measured after 1 hr
In short: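 Soluble human recombinant furin was tested in a competitive kinetic assay. Ki is reported as the mean ± SD of at least two independent experiments.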

Sequence of Furin (P09958 whole entry): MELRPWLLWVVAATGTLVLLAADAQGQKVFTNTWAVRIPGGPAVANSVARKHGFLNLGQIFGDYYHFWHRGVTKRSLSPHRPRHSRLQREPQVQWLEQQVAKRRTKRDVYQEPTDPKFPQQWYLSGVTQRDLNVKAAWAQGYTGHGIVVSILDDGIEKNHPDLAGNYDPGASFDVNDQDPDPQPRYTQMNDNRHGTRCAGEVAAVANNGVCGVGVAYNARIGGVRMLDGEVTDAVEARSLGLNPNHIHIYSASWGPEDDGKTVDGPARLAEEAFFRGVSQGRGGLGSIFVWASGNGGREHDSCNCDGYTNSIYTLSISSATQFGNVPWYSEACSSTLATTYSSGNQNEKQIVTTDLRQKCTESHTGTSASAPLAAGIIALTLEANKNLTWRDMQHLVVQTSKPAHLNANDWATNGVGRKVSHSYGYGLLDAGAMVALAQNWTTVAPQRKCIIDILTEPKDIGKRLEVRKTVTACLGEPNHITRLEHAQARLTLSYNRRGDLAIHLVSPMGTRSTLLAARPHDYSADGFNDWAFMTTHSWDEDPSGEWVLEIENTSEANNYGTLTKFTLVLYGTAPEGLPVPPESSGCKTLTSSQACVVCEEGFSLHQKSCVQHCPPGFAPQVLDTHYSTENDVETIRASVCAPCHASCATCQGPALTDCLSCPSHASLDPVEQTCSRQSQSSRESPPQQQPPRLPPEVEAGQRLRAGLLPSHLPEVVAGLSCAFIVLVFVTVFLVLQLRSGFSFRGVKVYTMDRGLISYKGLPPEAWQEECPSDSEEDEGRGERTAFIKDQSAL

Compared with `CC(=O)N[C@@H](CCCNC(=N)N)C(=O)N[C@@H](C)C(=O)N[C@@H](CCCNC(=N)N)C(=O)N[C@@H](Cc1ccc(O)cc1)C(=O)N[C@@H](CCCNC(=N)N)C(=O)N[C@@H](CCCCN)C(=O)N[C@@H](CCCCN)C(=O)N[C@@H](CCCNC(=N)N)C(=O)N[C@H](C(N)=O)[C@@H](C)O`, `CC(=O)N[C@@H](CCCNC(=N)N)C(=O)N[C@@H](C)C(=O)N[C@@H](CCCNC(=N)N)C(=O)N[C@@H](CO)C(=O)N[C@@H](CCCNC(=N)N)C(=O)N[C@@H](CCCCN)C(=O)N[C@@H](CCCCN)C(=O)N[C@@H](CCCNC(=N)N)C(=O)N[C@H](C(N)=O)[C@@H](C)O` is 3.9-fold lower in Ki: 35 nM for the first, 9 nM for the second.

First: CC(=O)N[C@@H](CCCNC(=N)N)C(=O)N[C@@H](C)C(=O)N[C@@H](CCCNC(=N)N)C(=O)N1CCC[C@H]1C(=O)N[C@@H](CCCNC(=N)N)C(=O)N[C@@H](CCCCN)C(=O)N[C@@H](CCCCN)C(=O)N[C@@H](CCCNC(=N)N)C(=O)N[C@H](C(N)=O)[C@@H](C)O
Second: CC(=O)N[C@@H](CCCNC(=N)N)C(=O)N[C@@H](C)C(=O)N[C@@H](CCCNC(=N)N)C(=O)NC(C)(C)C(=O)N[C@@H](CCCNC(=N)N)C(=O)N[C@@H](CCCCN)C(=O)N[C@@H](CCCCN)C(=O)N[C@@H](CCCNC(=N)N)C(=O)N[C@H](C(N)=O)[C@@H](C)O
The Ki of the first is 4.2-fold lower: 8 nM for the first, 34 nM for the second.

Going from `CC(=O)N[C@@H](CCCNC(=N)N)C(=O)N[C@@H](C)C(=O)N[C@@H](CCCNC(=N)N)C(=O)N[C@H]1CCCCNC(=O)[C@H](CCCNC(=N)N)NC(=O)[C@H](CCCCN)NC(=O)[C@H](CCCCN)NC(=O)[C@H](CCCNC(=N)N)NC(=O)[C@H]([C@@H](C)O)NC1=O` (Ac-RARKTRKKR; lactam 4-C) to `CC(=O)N[C@@H](CO)C(=O)N[C@@H](C)C(=O)N[C@@H](CCCNC(=N)N)C(=O)N[C@@H](CCCNC(=N)N)C(=O)N[C@@H](CCCNC(=N)N)C(=O)N[C@@H](CCCCN)C(=O)N[C@@H](CCCCN)C(=O)N[C@@H](CCCNC(=N)N)C(=O)N[C@H](C(N)=O)[C@@H](C)O`, the Ki falls from 2500 nM to 11 nM (230-fold). The second binds more tightly here.

First: CC[C@H](NC(=O)[C@H](CCCNC(=N)N)NC(=O)[C@H](C)NC(=O)CNC(C)=O)C(=O)N[C@@H](CCCNC(=N)N)C(=O)N[C@@H](CCCCN)C(=O)N[C@@H](CCCCN)C(=O)N[C@@H](CCCNC(=N)N)C(=O)N[C@H](C(N)=O)[C@@H](C)O (Ac-GAR[Abu]RKKRT-NH2)
Second: CC[C@H](NC(=O)[C@H](CCCNC(=N)N)NC(=O)[C@H](C)NC(=O)[C@@H](CO)NC(C)=O)C(=O)N[C@@H](CCCNC(=N)N)C(=O)N[C@@H](CCCCN)C(=O)N[C@@H](CCCCN)C(=O)N[C@@H](CCCNC(=N)N)C(=O)N[C@H](C(N)=O)[C@@H](C)O
The Ki of the first is 1.5-fold lower: 10 nM for the first, 15 nM for the second. The first binds more tightly here.

`CC(=O)N[C@@H](CCCNC(=N)N)C(=O)N[C@@H](CCCNC(=N)N)C(=O)N[C@@H](CCCNC(=N)N)C(=O)N[C@@H](CCCNC(=N)N)C(=O)N[C@@H](CCCNC(=N)N)C(=O)N[C@@H](CCCCN)C(=O)N[C@@H](CCCCN)C(=O)N[C@@H](CCCNC(=N)N)C(=O)N[C@H](C(N)=O)[C@@H](C)O` and `CC(=O)N[C@@H](CCCNC(=N)N)C(=O)N[C@@H](CC(N)=O)C(=O)N[C@@H](CCCNC(=N)N)C(=O)N[C@@H](CCCNC(=N)N)C(=O)N[C@@H](CCCNC(=N)N)C(=O)N[C@@H](CCCCN)C(=O)N[C@@H](CCCCN)C(=O)N[C@@H](CCCNC(=N)N)C(=O)N[C@H](C(N)=O)[C@@H](C)O` are within 1.5-fold of each other in Ki: 23 nM for the first, 20 nM for the second.

Compared with `CC(=O)N[C@@H](CCCNC(=N)N)C(=O)N[C@@H](C)C(=O)N[C@@H](Cc1c[nH]c2ccccc12)C(=O)N[C@@H](CCCNC(=N)N)C(=O)N[C@@H](CCCNC(=N)N)C(=O)N[C@@H](CCCCN)C(=O)N[C@@H](CCCCN)C(=O)N[C@@H](CCCNC(=N)N)C(=O)N[C@H](C(N)=O)[C@@H](C)O`, `CC(=O)N[C@@H](CCCNC(=N)N)C(=O)N[C@@H](C)C(=O)N[C@@H](CCCNC(=N)N)C(=O)N[C@@H](Cc1c[nH]c2ccccc12)C(=O)N[C@@H](CCCNC(=N)N)C(=O)N[C@@H](CCCCN)C(=O)N[C@@H](CCCCN)C(=O)N[C@@H](CCCNC(=N)N)C(=O)N[C@H](C(N)=O)[C@@H](C)O` is 2.1-fold lower in Ki: 97 nM for the first, 47 nM for the second.

First: CC(=O)N[C@H](C(=O)N[C@@H](C)C(=O)N[C@@H](CCCNC(=N)N)C(=O)N[C@@H](CCCNC(=N)N)C(=O)N[C@@H](CCCNC(=N)N)C(=O)N[C@@H](CCCCN)C(=O)N[C@@H](CCCCN)C(=O)N[C@@H](CCCNC(=N)N)C(=O)N[C@H](C(N)=O)[C@@H](C)O)[C@@H](C)O
Second: CC(=O)N[C@@H](CCCNC(=N)N)C(=O)N[C@@H](C)C(=O)N[C@H](C(=O)N[C@@H](CCCNC(=N)N)C(=O)N[C@@H](CCCNC(=N)N)C(=O)N[C@@H](CCCCN)C(=O)N[C@@H](CCCCN)C(=O)N[C@@H](CCCNC(=N)N)C(=O)N[C@H](C(N)=O)[C@@H](C)O)[C@@H](C)O
The Ki of the first is 2.8-fold lower: 10 nM for the first, 28 nM for the second.

First: CC(=O)N[C@@H](CCCNC(=N)N)C(=O)N[C@@H](C)C(=O)N[C@@H](CCCNC(=N)N)C(=O)N[C@@H](Cc1c[nH]cn1)C(=O)N[C@@H](CCCNC(=N)N)C(=O)N[C@@H](CCCCN)C(=O)N[C@@H](CCCCN)C(=O)N[C@@H](CCCNC(=N)N)C(=O)N[C@H](C(N)=O)[C@@H](C)O
Second: CC(=O)N[C@@H](CCCNC(=N)N)C(=O)N[C@@H](C)C(=O)N[C@@H](CC(C)C)C(=O)N[C@@H](CCCNC(=N)N)C(=O)N[C@@H](CCCNC(=N)N)C(=O)N[C@@H](CCCCN)C(=O)N[C@@H](CCCCN)C(=O)N[C@@H](CCCNC(=N)N)C(=O)N[C@H](C(N)=O)[C@@H](C)O
The Ki of the first is 1.6-fold higher: 22 nM for the first, 14 nM for the second. The second binds more tightly here.

Going from `CC(=O)N[C@@H](C)C(=O)N[C@H](C(=O)N[C@@H](CCCNC(=N)N)C(=O)N[C@@H](CCCNC(=N)N)C(=O)N[C@@H](CCCNC(=N)N)C(=O)N[C@@H](CCCCN)C(=O)N[C@@H](CCCCN)C(=O)N[C@@H](CCCNC(=N)N)C(=O)N[C@H](C(N)=O)[C@@H](C)O)C(C)C` (Ac-AVRRRKKRT-NH2) to `CC[C@H](C)[C@@H](NC(=O)[C@H](CCCNC(=N)N)NC(=O)[C@H](C)NC(=O)[C@H](CCCNC(=N)N)NC(C)=O)C(=O)N[C@@H](CCCNC(=N)N)C(=O)N[C@@H](CCCCN)C(=O)N[C@@H](CCCCN)C(=O)N[C@@H](CCCNC(=N)N)C(=O)N[C@H](C(N)=O)[C@@H](C)O`, the Ki rises from 10 nM to 240 nM (24-fold). The first binds more tightly here.

Compared with `CC(=O)N[C@@H](CCC(=O)O)C(=O)N[C@@H](C)C(=O)N[C@@H](CCCNC(=N)N)C(=O)N[C@@H](CCCNC(=N)N)C(=O)N[C@@H](CCCNC(=N)N)C(=O)N[C@@H](CCCCN)C(=O)N[C@@H](CCCCN)C(=O)N[C@@H](CCCNC(=N)N)C(=O)N[C@H](C(N)=O)[C@@H](C)O`, `CC(=O)N[C@@H](CCCNC(=N)N)C(=O)N[C@@H](C)C(=O)N[C@@H](CCC(=O)O)C(=O)N[C@@H](CCCNC(=N)N)C(=O)N[C@@H](CCCNC(=N)N)C(=O)N[C@@H](CCCCN)C(=O)N[C@@H](CCCCN)C(=O)N[C@@H](CCCNC(=N)N)C(=O)N[C@H](C(N)=O)[C@@H](C)O` is 13-fold higher in Ki: 11 nM for the first, 140 nM for the second.

Compared with `CC(=O)N[C@@H](CCCNC(=N)N)C(=O)NCC(=O)N[C@@H](CCCNC(=N)N)C(=O)N[C@@H](CCCNC(=N)N)C(=O)N[C@@H](CCCNC(=N)N)C(=O)N[C@@H](CCCCN)C(=O)N[C@@H](CCCCN)C(=O)N[C@@H](CCCNC(=N)N)C(=O)N[C@H](C(N)=O)[C@@H](C)O`, `CSCC[C@H](NC(=O)[C@H](CCCNC(=N)N)NC(C)=O)C(=O)N[C@@H](CCCNC(=N)N)C(=O)N[C@@H](CCCNC(=N)N)C(=O)N[C@@H](CCCNC(=N)N)C(=O)N[C@@H](CCCCN)C(=O)N[C@@H](CCCCN)C(=O)N[C@@H](CCCNC(=N)N)C(=O)N[C@H](C(N)=O)[C@@H](C)O` is 2.2-fold higher in Ki: 17 nM for the first, 38 nM for the second. The first binds more tightly here.

`CC(=O)N[C@@H](CCCCN)C(=O)N[C@@H](C)C(=O)N[C@@H](CCCNC(=N)N)C(=O)N[C@@H](CCCNC(=N)N)C(=O)N[C@@H](CCCNC(=N)N)C(=O)N[C@@H](CCCCN)C(=O)N[C@@H](CCCCN)C(=O)N[C@@H](CCCNC(=N)N)C(=O)N[C@H](C(N)=O)[C@@H](C)O` and `CC(=O)N[C@@H](CCC(N)=O)C(=O)N[C@@H](C)C(=O)N[C@@H](CCCNC(=N)N)C(=O)N[C@@H](CCCNC(=N)N)C(=O)N[C@@H](CCCNC(=N)N)C(=O)N[C@@H](CCCCN)C(=O)N[C@@H](CCCCN)C(=O)N[C@@H](CCCNC(=N)N)C(=O)N[C@H](C(N)=O)[C@@H](C)O` are within 1.5-fold of each other in Ki: 13 nM for the first, 10 nM for the second.

`CC(=O)NCC(=O)N[C@@H](C)C(=O)N[C@@H](CCCNC(=N)N)C(=O)N[C@@H](CCCNC(=N)N)C(=O)N[C@@H](CCCNC(=N)N)C(=O)N[C@@H](CCCCN)C(=O)N[C@@H](CCCCN)C(=O)N[C@@H](CCCNC(=N)N)C(=O)N[C@H](C(N)=O)[C@@H](C)O` and `CSCC[C@H](NC(=O)[C@H](CCCNC(=N)N)NC(=O)[C@H](C)NC(=O)[C@H](CCCNC(=N)N)NC(C)=O)C(=O)N[C@@H](CCCNC(=N)N)C(=O)N[C@@H](CCCCN)C(=O)N[C@@H](CCCCN)C(=O)N[C@@H](CCCNC(=N)N)C(=O)N[C@H](C(N)=O)[C@@H](C)O` are within 1.5-fold of each other in Ki: 11 nM for the first, 16 nM for the second.

`CC(=O)N[C@@H](CCCNC(=N)N)C(=O)N[C@@H](Cc1c[nH]c2ccccc12)C(=O)N[C@@H](CCCNC(=N)N)C(=O)N[C@@H](CCCNC(=N)N)C(=O)N[C@@H](CCCNC(=N)N)C(=O)N[C@@H](CCCCN)C(=O)N[C@@H](CCCCN)C(=O)N[C@@H](CCCNC(=N)N)C(=O)N[C@H](C(N)=O)[C@@H](C)O` and `CC(=O)N[C@@H](CCCNC(=N)N)C(=O)N[C@@H](CCC(=O)O)C(=O)N[C@@H](CCCNC(=N)N)C(=O)N[C@@H](CCCNC(=N)N)C(=O)N[C@@H](CCCNC(=N)N)C(=O)N[C@@H](CCCCN)C(=O)N[C@@H](CCCCN)C(=O)N[C@@H](CCCNC(=N)N)C(=O)N[C@H](C(N)=O)[C@@H](C)O` are within 1.5-fold of each other in Ki: 29 nM for the first, 24 nM for the second.

Compared with `CC[C@H](C)[C@H](NC(=O)[C@H](CCCNC(=N)N)NC(=O)[C@H](C)NC(=O)[C@H](CCC(=O)O)NC(C)=O)C(=O)N[C@@H](CCCNC(=N)N)C(=O)N[C@@H](CCCCN)C(=O)N[C@@H](CCCCN)C(=O)N[C@@H](CCCNC(=N)N)C(=O)N[C@H](C(N)=O)[C@@H](C)O` (Ac-EARIRKKRT-NH2), `CC[C@H](C)[C@H](NC(=O)[C@H](C)NC(=O)[C@H](CCCNC(=N)N)NC(C)=O)C(=O)N[C@@H](CCCNC(=N)N)C(=O)N[C@@H](CCCNC(=N)N)C(=O)N[C@@H](CCCCN)C(=O)N[C@@H](CCCCN)C(=O)N[C@@H](CCCNC(=N)N)C(=O)N[C@H](C(N)=O)[C@@H](C)O` is 2.2-fold higher in Ki: 12 nM for the first, 26 nM for the second.

With `CC(=O)N[C@@H](CCCNC(=N)N)C(=O)N[C@@H](C)C(=O)N[C@@H](CCC(N)=O)C(=O)N[C@@H](CCCNC(=N)N)C(=O)N[C@@H](CCCNC(=N)N)C(=O)N[C@@H](CCCCN)C(=O)N[C@@H](CCCCN)C(=O)N[C@@H](CCCNC(=N)N)C(=O)N[C@H](C(N)=O)[C@@H](C)O` the Ki was 20 nM.
